Measured values from ChEMBL document CHEMBL4138145, “Cyclic Cystine-Bridged Peptides from the Marine Sponge Clathria basilana Induce Apoptosis in Tumor Cells and Depolarize the Bacterial Cytoplasmic Membrane” (J Nat Prod, 2017).
pIC50: −log10 of the molar value. ≈ marks a conversion by molar mass, not a printed value. Calls of active or inactive are those of the source. The calls are words filed in the database; no cut-off is given here. Where a SMILES comes first, the peptide text is derived from it. Bridges are numbered along the chain shown (N, C = ends). The star is where a group is joined. X1 = CC(C)[C@H](C)C(=O)*; X2 = C(=C\c1ccccc1)/N*

What was measured:
HL-60 = test: Cytotoxicity against human HL60 cells assessed as reduction in cell viability after 24 hrs by MTT assay; assay type: functional, cell-based; conditions: HL-60, 24 h
Procedure, shortened: (§1)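 Suspension cells at 5 × 10^5 cells/mL, exposed 24 h to varying compound concentrations; 0.1% v/v DMSO as negative control. MTT added to 1 mg/mL final for 60 min, cells pelleted, formazan extracted in DMSO for 25 min at rt, A570 read with 650 nm reference. Viability relative to DMSO set at 100%; IC50 from fitted curves.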

Klebsiella pneumoniae = test: Antimicrobial activity against Klebsiella pneumoniae after 16 to 20 hrs by broth micro dilution method; assay type: functional, organism-based
Procedure, shortened: (§2)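 Broth microdilution per CLSI in cation-adjusted Mueller-Hinton broth. Inoculum made by direct colony suspension, 5 × 10^5 CFU/mL final, added to serial 2-fold compound dilutions. Plates kept 16–20 h at 37 °C in ambient air. MIC is the lowest concentration with no visible growth. Strains are ATCC CLSI quality-control strains; A. baumannii 09987 is a Bonn clinical isolate.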

Homo sapiens [1] = organism: Homo sapiens; test: Induction of apoptosis in human Jurkat 16 cells assessed as activation of caspase 3 at 1 uM using Ac-DEVD-AMC as substrate measured up to 4 hrs by […]; assay type: functional, cell-based
Staphylococcus aureus [2] = test: Antimicrobial activity against Staphylococcus aureus after 16 to 20 hrs by broth micro dilution method; assay type: functional; procedure, shortened: as §2
A2780 = test: Cytotoxicity against human A2780 cells assessed as reduction in cell viability after 72 hrs by MTT assay; assay type: functional, cell-based; conditions: A2780, 72 h
Procedure, shortened: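 A2780 ovarian carcinoma cells were grown in RPMI-1640 with 10% FBS, penicillin and streptomycin, about 9000 cells/well, preincubated overnight. Increasing compound concentrations were applied for 72 h, then MTT was added. Absorbance read at 544 nm minus the 690 nm reference.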

Bacillus subtilis [3] = test: Induction of cell envelope stress in Bacillus subtilis isolate 1S34 assessed as increase in ypuA promoter activity at 20 nmol after 14 to 18 hrs by beta-galactosidase reporter gene assay; assay type: functional, organism-based
Procedure, shortened: (§3)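 Agar-based β-galactosidase promoter-reporter assay. B. subtilis 1S34 grown to stationary phase in LB with spectinomycin 50 μg/mL, then set at 3 × 10^7 CFU/mL in LB soft agar (0.7%) containing X-Gal 150 μg/mL. Test compounds spotted at 20 nmol; reference antibiotics given on paper discs (5–30 μg). Plates read for promoter induction after 14–18 h at 30 °C.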

NOMO-1 = test: Cytotoxicity against human NOMO1 cells assessed as reduction in cell viability after 24 hrs by MTT assay; assay type: functional, cell-based; conditions: NOMO-1, 24 h; procedure, shortened: as §1
Bacillus subtilis [4] = test: Induction of cell envelope stress in Bacillus subtilis isolate 1S34 assessed as increase in liaI promoter activity at 20 nmol after 14 to 18 hrs by beta-galactosidase reporter gene assay; assay type: functional, organism-based; procedure, shortened: as §3
[5] = tested on: Mycobacterium tuberculosis; test: Antimicrobial activity against Mycobacterium tuberculosis H37Rv up to 100 uM after 5 days by resazurin dye based assay; assay type: functional, organism-based
Procedure, shortened: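 M. tuberculosis H37Rv was grown aerobically at 37 °C in Middlebrook 7H9 with ADS enrichment, 0.5% glycerol and 0.05% tyloxapol, then precultured to log phase (OD600 0.5−1). Cells were seeded at 1 × 10^5 per well on 2-fold dilutions over 100−0.78 μM and held 5 days at 37 °C. Resazurin was added for 16 h at ambient temperature, then cells were formalin-fixed and fluorescence read (ex 540, em 590 nm). Growth is relative to rifampicin (0%) and DMSO (100%).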

Homo sapiens [6] = organism: Homo sapiens; test: Induction of apoptosis in human Jurkat 16 cells assessed as maximum activation of caspase 3 at 10 uM using Ac-DEVD-AMC as substrate measured after 6 to 7 hrs by immuno blot analysis; assay type: functional, cell-based
Homo sapiens [7] = organism: Homo sapiens; test: Induction of apoptosis in human Jurkat 16 cells assessed as increase in PARP cleavage at 10 uM measured up to 4 to 8 hrs by immuno blot analysis; assay type: functional, cell-based
[8] = Cytotoxicity against human Jurkat 16 cells assessed as reduction in cell viability after 24 hrs by MTT assay; assay type: functional, cell-based; procedure, shortened: as §1
Klebsiella aerogenes = test: Antimicrobial activity against Enterobacter aerogenes after 16 to 20 hrs by broth micro dilution method; assay type: functional, organism-based; procedure, shortened: as §2
MEF = test: Inhibition of autophagy in mouse MEF expressing mCitrine-hLC3B assessed as reduction in amino acid starvation-induced degradation of LC3 at 10 uM after 4 hrs by flow cytometry; assay type: functional, cell-based
Procedure, shortened: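 MEFs stably expressing mCitrine-hLC3B were held 4 h in full medium or EBSS starvation medium with 10 μM compound; bafilomycin A1 10 nM was the inhibition control. Cells were trypsinized, washed and read by flow cytometry for median mCitrine fluorescence. Values normalized to DMSO-treated full-medium cells; mean ± SD of 3 independent analyses; Student's t test.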

Ramos [9] = test: Induction of apoptosis in human Ramos cells assessed as activation of caspase 3 at 1 uM using Ac-DEVD-AMC as substrate measured up to 4 hrs by immuno blot analysis; assay type: functional, cell-based
Ramos [10] = test: Induction of apoptosis in human Ramos cells assessed as PARP cleavage at 10 uM cotreated with pan-caspase inhibitor QVD-OPh measured after 2 to 8 hrs by Western blot analysis; assay type: functional, cell-based
Procedure, shortened: (§4)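 Ramos cells were exposed for 2–8 h with or without Q-VD-OPh 10 μM; staurosporine 2.5 μM served as positive control. Cells were lysed in Tris/Triton buffer with phosphatase and protease inhibitors. Then 25 μg protein was run on 10% SDS-PAGE and blotted to PVDF for PARP cleavage, with β-actin as loading control.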

Ramos [11] = test: Cytotoxicity against human Ramos cells assessed as reduction in cell viability after 24 hrs by MTT assay; assay type: functional, cell-based; procedure, shortened: as §1
Pseudomonas aeruginosa = test: Antimicrobial activity against Pseudomonas aeruginosa after 16 to 20 hrs by broth micro dilution method; assay type: functional, organism-based; procedure, shortened: as §2
Enterococcus faecium = test: Antimicrobial activity against vancomycin-resistant Enterococcus faecium isolate BM 4147-1 after 16 to 20 hrs by broth micro dilution method; assay type: functional
Bacillus subtilis [12] = test: Induction of translation arrest in Bacillus subtilis isolate 1S34 assessed as increase in bmrC promoter activity at 20 nmol after 14 to 18 hrs by beta-galactosidase reporter gene assay; assay type: functional, organism-based
Bacillus subtilis [13] = test: Induction of RNA damage in Bacillus subtilis isolate 1S34 assessed as increase in helD promoter activity at 20 nmol after 14 to 18 hrs by beta-galactosidase reporter gene assay; assay type: functional, organism-based; procedure, shortened: as §3
Ramos [14] = test: Induction of apoptosis in human Ramos cells assessed as activation of caspase 3 at 10 uM using Ac-DEVD-AMC as substrate measured up to 4 hrs by immuno blot analysis; assay type: functional, cell-based
Ramos [15] = test: Induction of apoptosis in human Ramos cells assessed as maximum activation of caspase 3 at 1 uM using Ac-DEVD-AMC as substrate measured after 6 to 7 hrs by immuno blot analysis; assay type: functional, cell-based
Homo sapiens [16] = organism: Homo sapiens; test: Induction of apoptosis in human Jurkat 16 cells assessed as maximum activation of caspase 3 at 1 uM using Ac-DEVD-AMC as substrate measured after 6 to 7 hrs by immuno blot analysis; assay type: functional, cell-based
Escherichia coli = test: Antimicrobial activity against Escherichia coli after 16 to 20 hrs by broth micro dilution method; assay type: functional, organism-based; procedure, shortened: as §2
Ramos [17] = test: Induction of apoptosis in human Ramos cells assessed as maximum activation of caspase 3 at 10 uM using Ac-DEVD-AMC as substrate measured after 6 to 7 hrs by immuno blot analysis; assay type: functional, cell-based
Bacillus subtilis [18] = test: Induction of DNA damage in Bacillus subtilis isolate 1S34 assessed as increase in yorB promoter activity at 20 nmol after 14 to 18 hrs by beta-galactosidase reporter gene assay; assay type: functional, organism-based; procedure, shortened: as §3
Homo sapiens [19] = organism: Homo sapiens; test: Induction of apoptosis in human Jurkat 16 cells assessed as activation of caspase 3 at 10 uM using Ac-DEVD-AMC as substrate measured up to 4 hrs by immuno blot analysis; assay type: functional, cell-based
Ramos [20] = test: Induction of apoptosis in human Ramos cells assessed as increase in PARP cleavage at 10 uM measured up to 4 to 8 hrs by immuno blot analysis; assay type: functional, cell-based; procedure, shortened: as §4
Acinetobacter baumannii = test: Antimicrobial activity against Acinetobacter baumannii isolate 09987 after 16 to 20 hrs by broth micro dilution method; assay type: functional, organism-based; procedure, shortened: as §2
Staphylococcus aureus [21] = test: Disruption of inner membrane potential in Staphylococcus aureus NCTC 8325 at 0.2 uM measured after 30 to 60 mins by DiOC2(3) dye based fluorescence assay; assay type: functional, organism-based
Procedure, shortened: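 S. aureus NCTC 8325 grown to exponential phase in LB, resuspended in PBS at OD600 0.5, and loaded with 30 μM DiOC2(3) for 15 min before compound addition. Fluorescence read 30 and 60 min later: excitation 485 nm, emission 530 nm (green) and 630 nm (red). Controls were CCCP 5 μM and DMSO. Two runs on different days with independent cultures.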

CC[C@H](C)[C@@H]1NC(=O)[C@@H](NC(=O)[C@@H](C)C(C)C)CSSC[C@@H](C(=O)N/C=C/c2ccccc2)NC(=O)[C@H]([C@@H](C)CC)NC(=O)[C@H]([C@@H](C)CC)NC(=O)[C@H]([C@@H](C)CC)NC1=O (X1-CIIIIC-X2; disulfide 1-6)
pIC50 (HL-60): 4.55
Activity (Klebsiella pneumoniae): inactive
Activity (Homo sapiens [1]): inactive
MIC (Staphylococcus aureus [2]): 6.2 µM (≈ 5.42 µg/mL)
pIC50 (A2780): 5.59
Activity (Bacillus subtilis [3]): Active
pIC50 (NOMO-1): 5.00
Activity (Bacillus subtilis [4]): Active
Activity [5]: inactive
Activity (Homo sapiens [6]): Active
Activity (Homo sapiens [7]): Active
pIC50 [8]: 5.34
Activity (Klebsiella aerogenes): inactive
inhibition (MEF): inactive
Activity (Ramos [9]): inactive
Activity (Ramos [10]): inactive
pIC50 (Ramos [11]): 5.23
Activity (Pseudomonas aeruginosa): inactive
MIC (Enterococcus faecium): 12 µM (≈ 10.5 µg/mL)
Activity (Bacillus subtilis [12]): inactive
Activity (Bacillus subtilis [13]): inactive
Activity (Ramos [14]): Active
Activity (Ramos [15]): inactive
Activity (Homo sapiens [16]): inactive
Activity (Escherichia coli): inactive
Activity (Ramos [17]): Active
Activity (Bacillus subtilis [18]): inactive
Activity (Homo sapiens [19]): Active
Activity (Ramos [20]): Active
Activity (Acinetobacter baumannii): inactive
Activity (Staphylococcus aureus [21]): Active
